# Measurements: ChEMBL document CHEMBL1152927, “Diterpene glycosides from the seeds of Pharbitis nil” (J Nat Prod, 2009)
# Columns and labels:
# Assay type in all cases: functional, cell-based
# [1] = tested on: HCT-15; experiment: Cytotoxicity against human HCT15 cells by SRB assay
# Outline: (§1)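 Sulforhodamine B (SRB) assay against cultured human cancer cell lines, run at the Korea Research Institute of Chemical Technology. Cytotoxicity is reported as IC50 in µM.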
# [2] = tested on: SK-OV-3; experiment: Cytotoxicity against human SKOV3 cells by SRB assay; outline: as §1
# [3] = tested on: SK-MEL-2; experiment: Cytotoxicity against human SK-MEL-2 cells by SRB assay; outline: as §1
# [4] = tested on: A549; experiment: Cytotoxicity against human A549 cells by SRB assay; outline: as §1
Compound,IC50 [1] [µM],IC50 [2] [µM],IC50 [3] [µM],IC50 [4] [µM]
C[C@@]12CCC[C@@](C)(C(=O)O)[C@H]1[C@H](O)[C@H](O)[C@@]13C[C@H](CC[C@@H]21)[C@](CO)(O[C@@H]1O[C@H](CO)[C@@H](O)[C@H](O)[C@H]1O)C3 [PHARBOSIDE F],> 30,> 30,> 30,> 30
COC(=O)[C@]1(C)CCC[C@@]2(C)[C@@H]3CC[C@H]4C[C@]3(C[C@@]4(CO)O[C@@H]3O[C@H](CO)[C@@H](O)[C@H](O)[C@H]3O)[C@@H](O)[C@@H](O)[C@@H]21 [PHARBOSIDE C],> 30,> 30,> 30,> 30
C[C@@]12CCC[C@@](C)(C(=O)O)[C@H]1[C@H](O)[C@H](O)[C@@]13C[C@H](CC[C@@H]21)[C@](O)(CO)C3,> 30,> 30,> 30,> 30
COc1cccc2c1C(=O)c1c(O)c3c(c(O)c1C2=O)C[C@@](O)(C(=O)CO)C[C@@H]3O[C@H]1C[C@H](N)[C@H](O)[C@H](C)O1 [DOXORUBICIN],0.164,0.056,0.117,–
C[C@]12CCC[C@@]3(C)C(=O)O[C@@H]([C@H](O)[C@@]45C[C@H](CC[C@@H]14)[C@](O)(CO)C5)[C@@H]23,> 30,> 30,> 30,> 30
C=C1C[C@]23C[C@@H]1CC[C@H]2[C@]1(C)CCC[C@@](C)(C(=O)O[C@@H]2O[C@H](CO)[C@@H](O)[C@H](O)[C@H]2O)[C@H]1C[C@@H]3O [PHARBOSIDE A],> 30,> 30,> 30,> 30
C[C@@]12CCC[C@@](C)(C(=O)O[C@@H]3O[C@H](CO)[C@@H](O)[C@H](O)[C@H]3O)[C@H]1[C@H](O)[C@H](O)[C@@]13C[C@H](CC[C@@H]21)[C@](O)(CO)C3 [PHARBOSIDE D],17.2,28.7,14.3,25.2
C=C1C[C@]23C[C@@H]1CC[C@H]2[C@]1(C)CCC[C@@](C)(C(=O)O[C@@H]2O[C@H](CO)[C@@H](O)[C@H](O)[C@H]2O)[C@H]1C[C@H]3O [PHARBOSIDE B],> 30,> 30,> 30,> 30
C[C@@]12CCC[C@@](C)(C(=O)O)[C@H]1[C@H](O)[C@H](O)[C@@]13C[C@H](CC[C@@H]21)[C@](O)(CO[C@@H]1O[C@H](CO)[C@@H](O)[C@H](O)[C@H]1O)C3 [PHARBOSIDE E],22.1,13.8,15.2,23.6
C[C@@]12CCC[C@@](C)(C(=O)O)[C@H]1[C@H](O)[C@H](O)[C@@]13C[C@H](CC[C@@H]21)[C@@](O)(CO)C3,> 30,> 30,> 30,> 30
C=C1C[C@]23C[C@@H]1CC[C@H]2[C@]1(C)CCC[C@@](C)(C(=O)O[C@@H]2O[C@H](CO)[C@@H](O)[C@H](O)[C@H]2O)C1[C@@H]3C=O (stereo partly drawn) [PHARBOSIDE G],> 30,> 30,> 30,> 30
